Active and inactive are the calls of the source. No cut-off for these calls is given here.
Key:
[1] = system: Mino; assay: Antiproliferative activity against human Mino cells at 100 uM preincubated for 48 hrs followed by thymidine addition measure after 16 hrs by Thymidine incorporation assay; type: functional, cell-based
Outline: (§1)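 MCL lines treated 48 h with compound re-added daily, alone or with co-drug (ibrutinib 25 µM where used), then thymidine added for a further 16 h; proliferation read as thymidine incorporation.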

[2] = Half life in HEPES buffer at 80 uM at pH 7.2 by RP-HPLC analysis; type: physicochemical
Outline: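 Compound at 80 µM in 20 mM HEPES (pH 7.2 or 2.0) incubated at 37 °C; aliquots analyzed by RP-HPLC at 0, 1, 4, 6, 12, 18 and 24 h to follow methylthioalkyl deprotection and derive half-life.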

[3] = Half life in Sprague-Dawley rat plasma at 150 uM at pH 7.4 by RP-LCMS analysis; type: ADME
Outline: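 Pooled female Sprague-Dawley rat plasma, pre-warmed 2 min at 37 °C, incubated with compound in triplicate at 37 °C to follow deprotection and half-life.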

[4] = (§2) Prodrug activation in human Mino cells assessed as 9-((2R,3R,4S,5R)-5-(((((2-(1H-Indol-3-yl)ethyl)amino)-(hydroxy)phosphoryl)oxy)methyl)-3,4-dihydroxytetrahydrofuran-2-yl)-2-amino-7-(2-(4-chlorophenoxy)ethyl)-6-oxo-6,9-dihydro-1H-purin-7-ium formation per 5 million cells at 150 uM after 12 hrs by LC-MS/MS analysis; type: cell-based
Outline: (§3)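 Mantle cell lymphoma cells (five million) grown in RPMI with 10% FBS, penicillin/streptomycin and L-glutamine at 37 °C, 5% CO2, then exposed to 150 µM compound for 12 h at 37 °C. Washed with ice-cold PBS, pellet extracted in MeOH/NH4OAc (60:40) with 80 fmol internal standards, three liquid-N2 freeze–thaw cycles, filtered, dried, redissolved in 20 mM HEPES pH 7.2. Analysed by LC-MS/MS against a standard curve.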

[5] = system: Granta-519; assay: as §2, with “GRANTA-519” for “Mino”; type: cell-based; conditions: granta-519, 12 h
Outline: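 Five million MCL cells in RPMI/10% FBS with penicillin, streptomycin and L-glutamine were exposed to compound (150 µM) for 12 h at 37 °C. Cells were washed in cold PBS, extracted in MeOH/NH4OAc (60:40) with 80 fmol internal standards, freeze-thawed three times, then filtered and dried. Residue was taken up in HEPES for LC-MS/MS, quantified against an internal-standard curve.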

[6] = target: T1, Adenosine 5'-monophosphoramidase HINT1 (Homo sapiens, UniProt P49773); assay: Prodrug activation in human Mino cells assessed as Hint1 mediated 2-amino-7-(2-(4-chlorophenoxy)ethyl)-9-((2R,3R,4S,5R)-3,4-dihydroxy-5-(phosphonooxymethyl)tetrahydrofuran-2-yl)-6-oxo-6,9-dihydro-1H-purin-7-ium formation per 5 million cells at 150 uM after 12 hrs by LC-MS/MS analysis; type: cell-based; outline: as §3
[7] = (§4) Antiproliferative activity against human Mino cells preincubated for 48 hrs followed by thymidine addition measure after 16 hrs by Thymidine incorporation assay; type: functional, cell-based; outline: as §1
[8] = system: Mino; assay: as §4; type: functional, cell-based; outline: as §1
[9] = system: Z-138; assay: Antiproliferative activity against human Z138 cells preincubated for 48 hrs followed by thymidine addition measure after 16 hrs by Thymidine incorporation assay; type: functional, cell-based; outline: as §1
[10] = system: Granta-519; assay: Antiproliferative activity against human GRANTA-519 cells at 200 uM preincubated for 48 hrs followed by thymidine addition measure after 16 hrs by Thymidine incorporation assay; type: functional; outline: as §1
[11] = system: Granta-519; assay: Antiproliferative activity against human GRANTA-519 cells after 48 hrs by Annexin V/propidium iodide based flow cytometric analysis; type: functional, cell-based; conditions: Granta-519, 48 h
Outline: (§5)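 MCL lines treated 48 h with compound re-added daily (alone or with co-drug; ibrutinib 25 µM), then survival assessed by Annexin V/PI flow cytometry.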

[12] = target: Eukaryotic translation initiation factor 4E (Homo sapiens) (UniProt P06730); assay: Inhibition of eIF4E in human GRANTA-519 cells assessed as down regulation of c-Myc protein expression after 48 hrs by Western blot method; type: cell-based
Outline: (§6)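 MCL lines treated 48 h with compound; protein quantified and Western blotted with eIF4E, eIF4G, actin, c-Myc and Bcl-2 antibodies.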

[13] = target: Eukaryotic translation initiation factor 4E (Homo sapiens) (UniProt P06730); assay: Inhibition of eIF4E in human Mino cells assessed as down regulation of c-Myc protein expression after 48 hrs by Western blot method; type: cell-based; outline: as §6
[14] = target: Eukaryotic translation initiation factor 4E (Homo sapiens) (UniProt P06730); assay: Inhibition of eIF4E in human GRANTA-519 cells assessed as increase in p27 protein expression after 48 hrs by Western blot method; type: cell-based; outline: as §6
[15] = target: Eukaryotic translation initiation factor 4E (Homo sapiens) (UniProt P06730); assay: Inhibition of eIF4E in human Mino cells assessed as potentiation of ibrutinib induced antiproliferation at 100 uM preincubated for 48 hrs followed by thymidine addition measure after 16 hrs by Thymidine incorporation assay; type: cell-based; outline: as §1
[16] = target: Eukaryotic translation initiation factor 4E-binding protein 1 (Homo sapiens) (UniProt Q13541); assay: Inhibition of 4EBP1 phosphorylation at Ser 65 residues in human Mino cells at 100 uM after 48 hrs by Western blot analysis; type: cell-based; outline: as §6
[17] = target: Eukaryotic translation initiation factor 4E-binding protein 1 (Homo sapiens) (UniProt Q13541); assay: Inhibition of 4EBP1 phosphorylation at Thr 37/46 residues in human Mino cells at 100 uM after 48 hrs by Western blot analysis; type: cell-based; outline: as §6
[18] = target: T1, Adenosine 5'-monophosphoramidase HINT1; assay: (§7) Prodrug activation in human Z138 cells assessed as hint1-mediated 2-amino-7-(2-(4-chlorophenoxy)ethyl)-9-((2R,3R,4S,5R)-3,4-dihydroxy-5-(phosphonooxymethyl)tetrahydrofuran-2-yl)-6-oxo-6,9-dihydro-1H-purin-7-ium formation per 5 million cells at 150 uM after 12 hrs by LC-MS/MS analysis relative to 9-((2R,3R,4S,5R)-5-(((((2-(1H-Indol-3-yl)ethyl)amino)-(hydroxy)phosphoryl)oxy)methyl)-3,4-dihydroxytetrahydrofuran-2-yl)-2-amino-7-(2-(4-chlorophenoxy)ethyl)-6-oxo-6,9-dihydro-1H-purin-7-ium; type: cell-based; outline: as §3
[19] = target: T1, Adenosine 5'-monophosphoramidase HINT1; assay: as §7, with “GRANTA-519” for “Z138”; type: cell-based; outline: as §3
[20] = AUC (0 to 8 hrs) in Sprague-Dawley rat plasma at 25 mg/kg, po by LC-MS/MS analysis; type: ADME, organism-based; parameters: time < 8 hr, dose 25 mg/kg, route oral
Outline: (§8)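 Female Sprague-Dawley rats (250-274 g, n=3, catheterized femoral/jugular veins) dosed once p.o. by gavage (25 mg/kg) then, after a 3-day washout, i.v. (2.5 mg/kg). Formulation: 10 mg/mL in 0.5% aqueous CMC with 5% DMSO. Serial blood draws to 480 min into K2EDTA; plasma protein-precipitated with acetonitrile plus internal standards; LC-MS/MS (positive MRM); non-compartmental PK; %F from dose-normalized AUC per rat.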

[21] = Volume of distribution in Sprague-Dawley rat at 2.5 mg/kg, iv by LC-MS/MS analysis; type: ADME, organism-based; conditions: in vivo
Outline: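 Female Sprague-Dawley rats (n=3, 250-274 g) with catheters; compound in 0.5% aqueous CMC with 5% DMSO given as a single i.v. injection, 2.5 mg/kg. Blood drawn at 0–480 min into K2EDTA tubes. Plasma precipitated with acetonitrile containing internal standards, then LC-MS/MS in positive MRM mode. Parameters from non-compartmental analysis.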

[22] = Oral bioavailability in Sprague-Dawley rat at 25 mg/kg by LC-MS/MS analysis; type: ADME, organism-based; conditions: in vivo; outline: as §8
[23] = Cytotoxicity against human Mino cells assessed as reduction in cell survival at 100 uM after 48 hrs in presence of dexamethasone by Annexin V/propidium iodide based flow cytometric analysis; outline: as §5

Sequence of Eukaryotic translation initiation factor 4E (Homo sapiens) (P06730 whole entry): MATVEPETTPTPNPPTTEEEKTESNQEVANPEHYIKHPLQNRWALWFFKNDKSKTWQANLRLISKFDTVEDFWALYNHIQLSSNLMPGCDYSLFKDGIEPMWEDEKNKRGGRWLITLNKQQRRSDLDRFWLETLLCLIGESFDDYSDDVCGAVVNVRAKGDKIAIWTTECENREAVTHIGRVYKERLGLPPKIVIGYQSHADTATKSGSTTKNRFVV
T1 sequence (P49773 whole entry): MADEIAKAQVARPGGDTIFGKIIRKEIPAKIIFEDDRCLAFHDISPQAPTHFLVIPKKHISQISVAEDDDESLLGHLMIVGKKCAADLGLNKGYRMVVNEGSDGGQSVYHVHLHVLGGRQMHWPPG
Sequence of Eukaryotic translation initiation factor 4E-binding protein 1 (Homo sapiens) (Q13541 whole entry): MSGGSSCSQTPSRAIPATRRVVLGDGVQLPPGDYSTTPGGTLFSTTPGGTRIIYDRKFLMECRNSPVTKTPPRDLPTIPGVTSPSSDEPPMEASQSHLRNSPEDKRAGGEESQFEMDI

- half-life at 80 µM [2]: 8.5 h
- half-life at 150 µM [3]: 7.2 h
- Drug metabolism [4]: 64.6 pmol
- Drug metabolism [5]: 0.33 pmol
- Drug metabolism [6]: 218 pmol
- inhibition [12]: Dose-dependent effect
- inhibition [13]: Dose-dependent effect
- inhibition [14]: Dose-dependent effect
- inhibition [15]: Active
- inhibition [16]: inactive
- inhibition [17]: inactive
- fold change (FC) [18]: 520
- fold change (FC) [19]: 1.9
- AUC(0-t) at 8 h [20]: 28.3 ng·h/mL
- Vd [21]: 205 L/kg
- bioavailability [22]: 23%
Structure (SMILES): CSCCOP(=O)(NCCc1c[nH]c2ccccc12)OC[C@H]1O[C@@H](n2c[n+](CCOc3ccc(Cl)cc3)c3c(=O)[nH]c(N)nc32)[C@H](O)[C@@H]1O (stereo partly drawn)
- Activity [1]: Active
- IC50 [7]: 50 µM
- Activity [8]: Dose-dependent effect
- Activity [9]: Dose-dependent effect
- Activity [10]: 100%
- IC50 [11]: > 200 µM
- Activity [23]: Toxic
